Test results published in ChEMBL document CHEMBL1126152, “Fluoronaphthyridines as antibacterial agents. 4. Synthesis and structure-activity relationships of 5-substituted-6-fluoro-7-(cycloalkylamino)-1,4-dihydro-4-oxo-1,8- naphthyridine-3-carboxylic acids” (J Med Chem, 1992).
Values after ≈ are worked out from the molar mass of the structure shown. Values joined by “and” are separate entries in the source; they are usually repeats but may differ in a detail not shown here. Equal values may be shown once.

Legend:
[1] = % dose recovered in mouse urine; settings: % recovery
Bacteroides fragilis = assay: In vitro for antibacterial activity against […].; assay type: functional
Summary of the method: (§1)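 MIC by serial 2-fold broth dilution in nutrient broth with an inoculum of 10^6 CFU/mL. Compound range was 0.0005–250 μg/mL. Plates were incubated 18 h at 37 °C. MIC was taken as the lowest concentration preventing visible growth.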

Escherichia coli [2] = assay: Compound was tested for […] against Escherichia coli A 15119 after oral administration of drug in mice; assay type: functional; settings: read-out: PD50
Summary of the method: (§2)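 Mouse protection test against systemic infection. Compound was dissolved in sterile water and given orally to female OF1-strain Swiss mice weighing 18–25 g, with five mice per group.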

Enterococcus faecalis = assay: In vitro for antibacterial activity against Enterococcus faecalis; assay type: functional; summary of the method: as §1
Escherichia coli [3] = assay: In vitro for antibacterial activity against Escherichia coli; assay type: functional; summary of the method: as §1
Enterobacter cloacae = assay: In vitro for antibacterial activity against Enterobacter cloacae; assay type: functional
Klebsiella pneumoniae = assay: In vitro for antibacterial activity against Klebsiella pneumoniae; assay type: functional; summary of the method: as §1
Morganella morganii = assay: In vitro for antibacterial activity against Morganella morganii; assay type: functional; summary of the method: as §1
Pseudomonas aeruginosa [4] = assay: In vitro for antibacterial activity against Pseudomonas aeruginosa; assay type: functional; summary of the method: as §1
Pseudomonas aeruginosa [5] = assay: animal or person; assay type: functional; settings: in Mus musculus, po, read-out: PD50
Proteus mirabilis = assay: In vitro for antibacterial activity against Proteus mirabilis; assay type: functional; summary of the method: as §1
Staphylococcus = assay: Compound was tested for […] against Staphylococcus aureus A 15090 after oral administration of drug in mice; assay type: functional; settings: read-out: PD50; summary of the method: as §2
Serratia marcescens = assay: In vitro for antibacterial activity against Serratia marcescens; assay type: functional; summary of the method: as §1
Streptococcus pneumoniae [6] = assay: Antibacterial activity against Streptococcus pneumoniae; assay type: functional
Staphylococcus aureus [7] = assay: Antibacterial activity against Staphylococcus aureus; assay type: functional
Streptococcus pneumoniae [8] = assay: animal or person; assay type: functional; settings: in Mus musculus, po, read-out: PD50
Mus musculus [9] = species: Mus musculus; settings: in vivo
Staphylococcus aureus [10] = assay: animal or person; assay type: functional; settings: in Mus musculus, po, read-out: PD50
in vivo [11] = settings: mouse, plasma, T1/2
[12] = Solubility was measured at PH - 7.2 buffer
[13] = Partition coefficient (logD); settings: octanol/water
in vivo [14] = settings: mouse, plasma
Escherichia coli [15] = assay: Compound was tested for […] against Escherichia coli A 15119 after oral administration of drug in mice, value in the parenthesis indicates 95% confidence limits; assay type: functional; settings: read-out: PD50; summary of the method: as §2
[16] = Lethal dose was determined in OF1-strain female Swiss mice after intra venous administration of the drug; settings: mouse, in vivo, iv
[17] = Lethal dose was determined in OF1-strain female Swiss mice after oral administration of the drug; settings: mouse, in vivo
Pseudomonas aeruginosa [18] = assay: Compound was tested for […] against Pseudomonas aeruginosa A 9843 after oral administration of drug in mice, value in the parenthesis indicates 95% confidence limits; assay type: functional; settings: read-out: PD50; summary of the method: as §2
Streptococcus pneumoniae [19] = assay: Compound was tested for efficacy on systemic infection against Streptococcus pneumoniae A 9585 after oral administration of drug in mice, value in the parenthesis indicates 95% confidence limits
Mus musculus [20] = species: Mus musculus; settings: in vivo; remark: listed apart in the source

Row | Structure (SMILES) | dose excreted [1] [%] | MIC (Bacteroides fragilis) [µg/mL] | ED50 (Escherichia coli [2]) [mg/kg] | MIC (Enterococcus faecalis) [µg/mL] | MIC (Escherichia coli [3]) [ng/mL] | MIC (Enterobacter cloacae) [µg/mL] | MIC (Klebsiella pneumoniae) [µg/mL] | MIC (Morganella morganii) [µg/mL] | MIC (Pseudomonas aeruginosa [4]) [µg/mL] | ED50 (Pseudomonas aeruginosa [5]) [mg/kg] | MIC (Proteus mirabilis) [µg/mL] | ED50 (Staphylococcus) [mg/kg] | MIC (Serratia marcescens) [µg/mL] | MIC (Streptococcus pneumoniae [6]) [µg/mL] | MIC (Staphylococcus aureus [7]) [µg/mL] | ED50 (Streptococcus pneumoniae [8]) [mg/kg] | T1/2 (Mus musculus [9]) | ED50 (Staphylococcus aureus [10]) [mg/kg] | half-life (in vivo [11]) [min] | solubility [12] [µg/mL] | other results
1 | Cc1c(F)c(N2CCNCC2)nc2c1c(=O)c(C(=O)O)cn2C1CC1 | 12 | 32 (≈ 92.4 µM) | 1.2 | 1 (≈ 2.89 µM) | 8 (≈ 0.0231 µM) | 0.03 (≈ 0.0866 µM) | 0.02 (≈ 0.0577 µM) | 0.06 (≈ 0.173 µM) | 0.5 (≈ 1.44 µM) | 5.6 | 0.13 (≈ 0.375 µM) | 9.6 | 0.13 (≈ 0.375 µM) | 1 (≈ 2.89 µM) | 0.03 (≈ 0.0866 µM) | > 50 | 164 min and 74 min |  |  |  | 
2 | O=C(O)c1cn(-c2ccc(F)cc2F)c2nc(N3CC4CC3CN4)c(F)cc2c1=O (stereo unspecified) | 7 | 1 (≈ 2.4 µM) |  | 0.5 (≈ 1.2 µM) | 4 (≈ 0.00961 µM) | 0.016 (≈ 0.0384 µM) | 0.008 (≈ 0.0192 µM) | 0.06 (≈ 0.144 µM) | 0.25 (≈ 0.6 µM) | 2.7 | 0.03 (≈ 0.0721 µM) |  | 0.06 (≈ 0.144 µM) | 0.25 (≈ 0.6 µM) | 0.016 (≈ 0.0384 µM) |  | 89 min | 9.5 | 103 |  | 
3 | Cc1c(F)c(N2CC3CC2CN3)nc2c1c(=O)c(C(=O)O)cn2-c1ccc(F)cc1F (stereo unspecified) | 11 | 4 (≈ 9.29 µM) |  | 0.13 (≈ 0.302 µM) | 8 (≈ 0.0186 µM) | 0.03 (≈ 0.0697 µM) | 0.06 (≈ 0.139 µM) | 0.13 (≈ 0.302 µM) | 0.5 (≈ 1.16 µM) | 1.6 | 0.06 (≈ 0.139 µM) |  | 0.13 (≈ 0.302 µM) | 0.06 (≈ 0.139 µM) | 0.008 (≈ 0.0186 µM) |  | 125 min | 0.7 | 143 | 50 (≈ 116 µM) | logD [13]: 0.59; Cmax (in vivo [14]): 20000 ng/mL
4 | O=C(O)c1cn(C2CC2)c2cc(N3CCNCC3)c(F)cc2c1=O [CIPROFLOXACIN] |  | 4 (≈ 12.1 µM) | 1.2 | 0.5 (≈ 1.51 µM) |  |  | 0.06 (≈ 0.181 µM) |  |  | 2.6 |  | 8 | 0.03 (≈ 0.0905 µM) | 0.25 (≈ 0.754 µM) | 0.13 (≈ 0.392 µM) | > 50 |  |  |  |  | 
5 | CC(C)(C)n1cc(C(=O)O)c(=O)c2cc(F)c(N3CC4CC3CN4)nc21 (stereo unspecified) | 34 | 4 (≈ 11.1 µM) |  | 0.5 (≈ 1.39 µM) | 8 (≈ 0.0222 µM) | 0.02 (≈ 0.0555 µM) | 0.02 (≈ 0.0555 µM) | 0.06 (≈ 0.166 µM) | 0.25 (≈ 0.694 µM) |  | 0.06 (≈ 0.166 µM) |  | 0.06 (≈ 0.166 µM) | 0.13 (≈ 0.361 µM) | 0.003 (≈ 0.00832 µM) |  | 95 min | 1.6 | 96 | 80 (≈ 222 µM) | ED50 (Escherichia coli [15]): 1.8 mg/kg; LD50 [16]: 303 mg/kg; LD50 [17]: 5000 mg/kg; ED50 (Pseudomonas aeruginosa [18]): 4.7 mg/kg; Cmax (in vivo [14]): 10000 ng/mL; PD50 (Streptococcus pneumoniae [19]): 29.7 mg/kg
6 | NC1CCN(c2nc3c(cc2F)c(=O)c(C(=O)O)cn3-c2ccc(F)cc2F)C1 (stereo unspecified) [TOSUFLOXACIN] |  | 1 (≈ 2.47 µM) | 1.8 | 0.25 (≈ 0.618 µM) | 4 (≈ 0.00989 µM) | 0.03 (≈ 0.0742 µM) | 0.016 (≈ 0.0396 µM) | 0.06 (≈ 0.148 µM) | 0.25 (≈ 0.618 µM) | 2.9 | 0.03 (≈ 0.0742 µM) | 2.1 | 0.13 (≈ 0.322 µM) | 0.06 (≈ 0.148 µM) | 0.016 (≈ 0.0396 µM) | 11.4 | 83 min |  | 144 | 20 (≈ 49.5 µM) | LD50 [16]: 81 mg/kg; LD50 [17]: 2500 mg/kg; logD [13]: 0.1
7 | O=C(O)c1cn(C2CC2)c2nc(N3CCNCC3)c(F)cc2c1=O |  |  | 0.4 | 8 (≈ 24.1 µM) | 30 (≈ 0.0903 µM) | 0.06 (≈ 0.181 µM) | 0.06 (≈ 0.181 µM) | 0.06 (≈ 0.181 µM) | 0.5 (≈ 1.5 µM) | 3.6 | 0.25 (≈ 0.752 µM) | 7 | 0.25 (≈ 0.752 µM) |  | 0.25 (≈ 0.752 µM) |  |  |  |  |  | 
8 | CN[C@H]1CCN(c2nc3c(c(C)c2F)c(=O)c(C(=O)O)cn3-c2ccc(F)cc2F)C1 |  | 2 (≈ 4.63 µM) | 2.7 | 0.25 (≈ 0.578 µM) | 16 (≈ 0.037 µM) | 0.03 (≈ 0.0694 µM) | 0.016 (≈ 0.037 µM) | 0.06 (≈ 0.139 µM) | 1 (≈ 2.31 µM) | 1.8 | 0.13 (≈ 0.301 µM) |  | 0.25 (≈ 0.578 µM) | 0.06 (≈ 0.139 µM) | 0.008 (≈ 0.0185 µM) | 4.1 |  | 1.8 |  | 10 (≈ 23.1 µM) | LD50 [16]: 94 mg/kg; LD50 [17]: 2500 mg/kg; logD [13]: 1.38; AUC (Mus musculus [20]): 32 µg·h/mL
9 | Cc1c(F)c(N2CC[C@H](N)C2)nc2c1c(=O)c(C(=O)O)cn2-c1ccc(F)cc1F |  | 0.25 (≈ 0.598 µM) | 1.8 | 0.06 (≈ 0.143 µM) | 2 (≈ 0.00478 µM) | 0.002 (≈ 0.00478 µM) | 0.002 (≈ 0.00478 µM) | 0.03 (≈ 0.0717 µM) | 0.25 (≈ 0.598 µM) | 2.2 | 0.008 (≈ 0.0191 µM) |  | 0.03 (≈ 0.0717 µM) | 0.03 (≈ 0.0717 µM) | 0.002 (≈ 0.00478 µM) | 7.9 |  | 1.7 |  | 50 (≈ 120 µM) | LD50 [16]: 84 mg/kg; LD50 [17]: 2500 mg/kg; logD [13]: 1.22
